Data reported in ChEMBL document CHEMBL4177595, “Design and synthesis of a novel series of orally active, selective somatostatin receptor 2 agonists for the treatment of type 2 diabetes” (Bioorg Med Chem, 2017).
pIC50: −log10 of the molar value.

What was measured:
[1] = Lipophilicity, log D of the compound; assay type: physicochemical; conditions: octanol/water
[2] = target: Somatostatin receptor type 2 (Homo sapiens, UniProt P30874); test: Displacement of [125I]somatostatin-14 (Tyr11) from human SSTR2 expressed in CHO dhfr cell membranes after 60 mins by TopCount scintillation counting method
Somatostatin receptor type 2, sequence (P30874 whole entry): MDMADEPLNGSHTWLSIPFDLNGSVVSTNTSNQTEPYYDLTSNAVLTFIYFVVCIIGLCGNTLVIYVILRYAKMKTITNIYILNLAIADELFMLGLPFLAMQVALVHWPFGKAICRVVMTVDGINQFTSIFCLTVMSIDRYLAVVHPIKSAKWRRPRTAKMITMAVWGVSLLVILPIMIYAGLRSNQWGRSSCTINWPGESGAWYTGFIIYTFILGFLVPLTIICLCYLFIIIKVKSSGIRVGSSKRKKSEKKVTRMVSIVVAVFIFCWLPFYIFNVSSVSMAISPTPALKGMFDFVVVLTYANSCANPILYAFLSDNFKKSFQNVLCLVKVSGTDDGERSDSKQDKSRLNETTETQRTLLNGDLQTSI
In short: (§1)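 Membrane fractions were prepared from CHO dhfr- cells stably transfected with each human SSTR subtype, with a high-expressing single colony selected for each. Membranes in 25 mM Tris-HCl pH 7.4 with 0.1% BSA, EDTA and protease inhibitors were incubated with 50 pM [125I]SST-14 (Tyr11) and a range of compound concentrations for 60 min at room temperature. Excess SST-14 defined nonspecific binding. Samples were filtered on PEI-soaked GF/B filters before counting. IC50 came from pseudo-Hill fitting.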

[3] = tested on: HepG2; test: Induction of phospholipidosis in human HepG2 cells up to 50 uM after 24 hrs by NBD-PE fluorophore-based assay relative to amiodarone; assay type: cell-based; conditions: hepg2, 24 h
[4] = target: Somatostatin receptor type 5 (Homo sapiens, UniProt P35346); test: Displacement of [125I]somatostatin-14 (Tyr11) from human SSTR5 expressed in CHO dhfr cell membranes after 60 mins by TopCount scintillation counting method; in short: as §1
Somatostatin receptor type 5, sequence (P35346 whole entry): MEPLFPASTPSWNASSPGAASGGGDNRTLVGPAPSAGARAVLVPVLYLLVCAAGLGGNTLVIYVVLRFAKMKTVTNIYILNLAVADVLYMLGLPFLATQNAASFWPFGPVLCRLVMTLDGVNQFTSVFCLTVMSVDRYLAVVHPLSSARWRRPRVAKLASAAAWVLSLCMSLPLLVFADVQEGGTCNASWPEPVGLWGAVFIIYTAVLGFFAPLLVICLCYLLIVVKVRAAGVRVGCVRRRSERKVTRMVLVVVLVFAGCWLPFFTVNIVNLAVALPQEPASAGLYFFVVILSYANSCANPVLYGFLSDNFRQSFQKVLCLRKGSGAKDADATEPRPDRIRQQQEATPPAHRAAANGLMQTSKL

[5] = Oral bioavailability in Sprague-Dawley rat at 1 mg/kg after 1 hr; assay type: ADME, organism-based; conditions: in vivo
[6] = AUC in Sprague-Dawley rat at 0.3 mg/kg, iv after 1 hr; assay type: ADME, organism-based; parameters: time < 1 hr, dose 0.3 mg/kg, route intravenous; conditions: in vivo
[7] = Total clearance in Sprague-Dawley rat at 0.3 mg/kg, iv after 1 hr; assay type: ADME, organism-based; conditions: in vivo
[8] = MRT in Sprague-Dawley rat at 1 mg/kg, po; assay type: ADME, organism-based; conditions: in vivo
[9] = Cmax in Sprague-Dawley rat at 1 mg/kg, po after 1 hr; assay type: ADME, organism-based; parameters: dose 1 mg/kg, route oral; conditions: in vivo
[10] = target: Somatostatin receptor type 1 (Homo sapiens, UniProt P30872); test: Displacement of [125I]somatostatin-14 (Tyr11) from human SSTR1 expressed in CHO dhfr cell membranes after 60 mins by TopCount scintillation counting method; in short: as §1
Somatostatin receptor type 1, sequence (P30872 whole entry): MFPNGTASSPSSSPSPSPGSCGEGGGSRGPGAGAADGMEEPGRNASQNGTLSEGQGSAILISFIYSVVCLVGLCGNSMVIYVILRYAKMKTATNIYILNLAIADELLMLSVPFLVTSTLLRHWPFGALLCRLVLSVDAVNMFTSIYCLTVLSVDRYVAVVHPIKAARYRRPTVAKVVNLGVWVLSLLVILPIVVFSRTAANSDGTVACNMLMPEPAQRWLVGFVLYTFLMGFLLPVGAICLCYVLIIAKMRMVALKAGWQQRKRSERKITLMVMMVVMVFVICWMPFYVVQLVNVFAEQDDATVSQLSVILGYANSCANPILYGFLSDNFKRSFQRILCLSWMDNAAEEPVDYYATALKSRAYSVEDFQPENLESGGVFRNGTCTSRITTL

[11] = Tmax in Sprague-Dawley rat at 1 mg/kg, po after 1 hr; assay type: ADME, organism-based; conditions: in vivo
[12] = Plasma concentration in Sprague-Dawley rat at 0.3 mg/kg, iv after 5 mins; assay type: ADME, organism-based
[13] = species: Rattus norvegicus; test: Inhibition of hypoglycemia-induced glucagon secretion in Sprague-Dawley rat pretreated for 1 hr followed by insulin addition measured after 30 mins post insulin secretion by radioimmunoassay; assay type: functional
In short: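 SD rats were given compound orally, then insulin 2 IU/kg s.c. 1 h after dosing. Tail-vein blood was drawn 30 min after insulin, and plasma glucagon was measured by radioimmunoassay. Values are means ± SD (n = 6), compared with vehicle by one-tailed Williams' test. ED50 was derived from the dose-response.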

[14] = species: Rattus norvegicus; test: Antidiabetic activity in Wistar rat type 2 diabetic model assessed as inhibition of glucose excursion up to 60 mins by meal tolerance test; assay type: functional; conditions: 1 h, read-out: MED
In short: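 Female Wistar fatty rats were fasted overnight and then dosed orally with vehicle or compound, followed by a liquid meal challenge (20 kcal/kg). Plasma glucose was followed over time. The read-out was AUC of delta plasma glucose, and a minimum effective dose was determined.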

[15] = Volume of distribution at steady state in Sprague-Dawley rat at 0.3 mg/kg, iv after 1 hr; assay type: ADME, organism-based; conditions: in vivo, read-out: Vdss
[16] = target: Somatostatin receptor type 3 (Homo sapiens, UniProt P32745); test: Displacement of [125I]somatostatin-14 (Tyr11) from human SSTR3 expressed in CHO dhfr cell membranes after 60 mins by TopCount scintillation counting method; in short: as §1
Somatostatin receptor type 3, sequence (P32745 whole entry): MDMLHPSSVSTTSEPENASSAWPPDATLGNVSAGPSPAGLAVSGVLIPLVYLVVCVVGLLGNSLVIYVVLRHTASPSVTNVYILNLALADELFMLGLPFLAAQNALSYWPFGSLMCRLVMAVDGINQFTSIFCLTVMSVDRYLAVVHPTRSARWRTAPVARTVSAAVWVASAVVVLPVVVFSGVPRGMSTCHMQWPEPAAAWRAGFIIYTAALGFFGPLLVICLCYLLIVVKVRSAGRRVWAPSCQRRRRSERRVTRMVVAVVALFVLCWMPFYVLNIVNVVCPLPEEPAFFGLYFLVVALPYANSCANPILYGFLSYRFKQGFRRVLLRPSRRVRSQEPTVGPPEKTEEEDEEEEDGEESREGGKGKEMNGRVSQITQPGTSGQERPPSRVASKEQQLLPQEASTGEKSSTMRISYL

[17] = AUC in Sprague-Dawley rat at 1 mg/kg, po after 1 hr; assay type: ADME, organism-based; parameters: time < 1 hr, dose 1 mg/kg, route oral; conditions: in vivo
[18] = MRT in Sprague-Dawley rat at 0.3 mg/kg, iv; assay type: ADME, organism-based; conditions: in vivo
[19] = target: Somatostatin receptor type 4 (Homo sapiens, UniProt P31391); test: Displacement of [125I]somatostatin-14 (Tyr11) from human SSTR4 expressed in CHO dhfr cell membranes after 60 mins by TopCount scintillation counting method; in short: as §1
Somatostatin receptor type 4, sequence (P31391 whole entry): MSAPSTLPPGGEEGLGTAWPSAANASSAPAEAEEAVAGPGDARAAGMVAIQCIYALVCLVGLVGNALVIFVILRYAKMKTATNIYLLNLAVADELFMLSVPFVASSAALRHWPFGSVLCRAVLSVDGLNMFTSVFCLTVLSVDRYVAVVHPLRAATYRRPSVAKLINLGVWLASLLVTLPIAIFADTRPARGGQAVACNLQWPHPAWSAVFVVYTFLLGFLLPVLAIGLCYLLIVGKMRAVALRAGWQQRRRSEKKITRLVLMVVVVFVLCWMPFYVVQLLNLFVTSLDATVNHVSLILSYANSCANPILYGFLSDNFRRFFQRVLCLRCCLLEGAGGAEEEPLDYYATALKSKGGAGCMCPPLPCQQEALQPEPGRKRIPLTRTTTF

Row | logD [1] | pIC50 [2] | Compound | Activity [3] [%] | further results
1 | 1.04 | 8.74 | CC(=O)c1ccc(CN(C)C)cc1NC(=O)[C@H](NC(=O)N1CCN(C(=O)C2CCC2)CC1)[C@@H](C)c1c[nH]c2ccccc12 | 46 | –
2 | 1.35 | 8.70 | CCOc1ccc(CN(C)C)cc1NC(=O)[C@H](NC(=O)N1CCC(C(=O)c2nccs2)CC1)[C@@H](C)c1c[nH]c2ccccc12 | 74 | –
3 | 0.68 | 9.01 | CC(=O)c1ccc(CN(C)C)cc1NC(=O)[C@H](NC(=O)N1CCN(C(=O)C(C)(C)C)CC1)[C@@H](C)c1c[nH]c2ccccc12 | 36 | –
4 | 1.14 | 8.64 | CCOc1ccc(CN(C)C)cc1NC(=O)[C@H](NC(=O)N1CCC(C(=O)c2ccco2)CC1)[C@@H](C)c1c[nH]c2ccccc12 | 54 | –
5 | 1.89 | 9.24 | CCOc1ccc(CN(C)C)cc1NC(=O)[C@H](NC(=O)N1CCC(C(=O)c2cccs2)CC1)[C@@H](C)c1c[nH]c2ccccc12 | 98 | –
6 | 1.84 | 9.17 | CC(=O)c1ccc(CN(C)C)cc1NC(=O)[C@H](NC(=O)N1CCC(C(=O)c2cccs2)CC1)[C@@H](C)c1c[nH]c2ccccc12 | 91 | –
7 | 1.57 | 8.59 | CCOc1ccc(CN(C)C)cc1NC(=O)[C@H](NC(=O)N1CCC(C(=O)c2ccccn2)CC1)[C@@H](C)c1c[nH]c2ccccc12 | 81 | –
8 | 1.44 | 8.70 | CC(=O)c1ccc(CN(C)C)cc1NC(=O)[C@H](NC(=O)N1CCC(C(=O)C(C)C)CC1)[C@@H](C)c1c[nH]c2ccccc12 | 58 | –
9 | 1.5 | 9.16 | CC(=O)c1ccc(CN(C)C)cc1NC(=O)[C@H](NC(=O)N1CCC(C(=O)C2CCC2)CC1)[C@@H](C)c1c[nH]c2ccccc12 | 84 | –

Further lines, the molecule ahead of its results:

Row | Compound | logD [1] | pIC50 [2] | Activity [3] [%] | further results
10 | CCOc1ccc(CN(C)C)cc1NC(=O)[C@H](NC(=O)N1CCN(C(=O)C2CCC2)CC1)[C@@H](C)c1c[nH]c2ccccc12 | 0.73 | 8.68 | 32 | –
11 | C[C@@H](c1c[nH]c2ccccc12)[C@@H](NC(=O)N1CCN(C(=O)C(C)(C)C)CC1)C(=O)Nc1cc(CN(C)C)ccc1OC(F)(F)F | 2.18 | 8.55 | 48 | –
12 | CCOc1ccc(CN(C)C)cc1NC(=O)[C@H](NC(=O)N1CCN(c2ccc(F)cc2)CC1)[C@@H](C)c1c[nH]c2ccccc12 | 2.22 | 9.70 | 99 | –
13 | C[C@@H](c1c[nH]c2ccccc12)[C@@H](NC(=O)N1CCN(c2ccc(F)cc2)C(=O)C1)C(=O)Nc1cc(CN(C)C)ccc1OC(F)(F)F | 2.73 | 9.28 | 50 | –
14 | CC(=O)c1ccc(CN(C)C)cc1NC(=O)[C@H](NC(=O)N1CCN(c2ccc(F)cc2)C(=O)C1)[C@@H](C)c1c[nH]c2ccccc12 | 1.59 | 9.51 | 37 | –
15 | CCOc1ccc(CN(C)C)cc1NC(=O)[C@H](NC(=O)N1CCC(c2ccccc2)CC1)[C@@H](C)c1c[nH]c2ccccc12 | 3 | 9.70 | 111 | pIC50 [4]: < 7.00
16 | CCOc1ccc(CN(C)C)cc1NC(=O)[C@H](NC(=O)N1CCN(C(=O)C(C)(C)C)CC1)[C@@H](C)c1c[nH]c2ccccc12 | 1.09 | 8.64 | 38 | –
17 | CCOc1ccc(CN(C)C)cc1NC(=O)[C@H](NC(=O)N1CCC(C(=O)C(C)C)CC1)[C@@H](C)c1c[nH]c2ccccc12 | 1.5 | 8.96 | 63 | –
18 | CC(=O)c1ccc(CN(C)C)cc1NC(=O)[C@H](NC(=O)N1CCN(c2ccc(F)cc2C)C(=O)C1)[C@@H](C)c1c[nH]c2ccccc12 | 1.81 | 9.62 | 30 | –
19 | CCOc1ccc(CN(C)C)cc1NC(=O)[C@H](NC(=O)N1CCC(C(=O)C2CCC2)CC1)[C@@H](C)c1c[nH]c2ccccc12 | 1.55 | 9.22 | 75 | –
20 | CCOc1ccc(CN(C)C)cc1NC(=O)[C@H](NC(=O)N1CCN(c2ccc(F)cc2C)C(=O)C1)[C@@H](C)c1c[nH]c2ccccc12 | 1.86 | 9.70 | 47 | –
21 | CCOc1ccc(CN(C)C)cc1NC(=O)[C@H](NC(=O)N1CCN(c2ccc(F)cc2)C(=O)C1)[C@@H](C)c1c[nH]c2ccccc12 | 1.65 | 9.70 | 36 | –
22 | CCOc1ccc(CN(C)C)cc1NC(=O)[C@H](NC(=O)N1CCC(C(=O)CC(C)C)CC1)[C@@H](C)c1c[nH]c2ccccc12 | 2.01 | 9.05 | 76 | –
23 | Cc1cc(F)ccc1N1CCN(C(=O)N[C@@H](C(=O)Nc2cc(CN(C)C)ccc2OC(F)(F)F)[C@@H](C)c2c[nH]c3ccccc23)CC1=O | 2.95 | 9.57 to 9.77 | 58 | bioavailability [5]: 5.8%; AUC at 1 h [6]: 119 ng·h/mL; clearance [7]: 43.5 mL/min/kg; MRT [8]: 5.69 h; Cmax [9]: 10.3 ng/mL; pIC50 [10]: 5.29; Tmax [11]: 0.83 h; pIC50 [4]: 5.77; concentration at 5 min [12]: 194 ng/mL; ED50 [13]: 1.1 mg/kg; minimal effective dose [14]: 3 mg/kg; Vd [15]: 6.63 L/kg; pIC50 [16]: 6.44; AUC at 1 h [17]: 22.9 ng·h/mL; MRT [18]: 2.57 h; pIC50 [19]: 7.00
24 | CCCCc1oc2ccccc2c1C(=O)c1cc(I)c(OCCN(CC)CC)c(I)c1 [AMIODARONE] | – | – | 100 | –
